Results: ChEMBL document CHEMBL4765376, “Discovery of an Orally Available Diazabicyclooctane Inhibitor (ETX0282) of Class A, C, and D Serine β-Lactamases” (J Med Chem, 2020)
≈ marks a conversion by molar mass, not a printed value. Calls of active or inactive are those of the source. The rule behind the calls is not given here.

Tests used:
[1] = Stability of compound in phosphate buffer assessed as half-life at pH 7.4; assay type: physicochemical
Procedure, shortened: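 Compound at 10 μM in potassium phosphate buffer pH 7.4 at 37 °C without S9. Sampled at 0 to 60 min and measured by LC/MS/MS. Half-life from the first-order log-linear depletion slope.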

[2] = Metabolic stability in rat intestinal S9 fraction assessed as half-life at 10 uM up to 60 mins by LC/MS/MS analysis; assay type: ADME, subcellular, Intestine
Procedure, shortened: (§1)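 S9 fraction at 0.8 mg/mL protein in 100 mM potassium phosphate pH 7.4, preincubated 5 min at 37 °C, then compound added at 10 μM final. Aliquots taken at 0, 2, 5, 10, 20, 40 and 60 min, quenched in acetonitrile with internal standard, and prodrug measured by LC/MS/MS. First-order half-life taken from the log-linear depletion slope.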

[3] = Metabolic stability in rat liver S9 fraction assessed as half-life at 10 uM up to 60 mins by LC/MS/MS analysis; assay type: ADME, subcellular; procedure, shortened: as §1
[4] = Metabolic stability in human intestinal S9 fraction assessed as half-life at 10 uM up to 60 mins by LC/MS/MS analysis; assay type: ADME, subcellular, Intestine; procedure, shortened: as §1
[5] = Metabolic stability in human liver S9 fraction assessed as half-life at 10 uM up to 60 mins by LC/MS/MS analysis; assay type: ADME, subcellular; procedure, shortened: as §1
[6] = Oral bioavailability in Sprague-Dawley rat at 10 mg/kg by LC/MS/MS analysis; assay type: ADME, organism-based; conditions: in vivo
Procedure, shortened: (§2)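 Jugular vein-cannulated male Sprague Dawley rats (180–200 g, n = 3/route). Intravenous arm: active acid at 10 mg/kg in 0.9% saline, plasma sampled 0.08–8 h. Oral arm: prodrug at a dose equivalent to 10 mg/kg acid in 25:75 PEG 400/WFI, plasma sampled 0.25–24 h. Levels by LC/MS/MS; F = (AUCpo/AUCiv) × 100.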

Escherichia coli [7] = assay: In vivo antibacterial activity against multidrug-resistant Escherichia coli ARC 2687 infected in CD-1 mouse model of neutropenic thigh infection assessed as colony forming unit at 600 mg/kg, sc administered at 6 hrs interval relative to pretreatment; assay type: functional
Procedure, shortened: (§3)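 Female CD-1 mice (20–22 g, 3/arm) made neutropenic with ip cyclophosphamide, 150 mg/kg on day −4 and 100 mg/kg on day −1. Each thigh received an im inoculum of 5.5 × 10^6–1.6 × 10^7 CFU from saline suspension (OD625 0.1, diluted). Dosing began 2 h post-infection, q6h. Oral agents were given in 0.5% HPMC/0.1% Tween 80; meropenem was given sc in water. Thighs were taken at 24 h, homogenized and plated on TSA (35 °C overnight) for CFU counts.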

[8] = Toxicity in rat assessed as adverse effect at 400 to 500 mg/kg, po measured for 14 days; assay type: organism-based; conditions: in vivo, 336 h, dose 400-500 mg/kg, time 14 day
Procedure, shortened: (§4)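 Fourteen-day GLP toxicology study with daily oral administration; NOAEL determined.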

[9] = Cmax in Sprague-Dawley rat at 11.6 mg/kg, po by LC/MS/MS analysis; assay type: ADME, organism-based; parameters: route oral, dose 11.6 mg/kg; conditions: in vivo
[10] = AUC in Sprague-Dawley rat at 11.6 mg/kg, po by LC/MS/MS analysis; assay type: ADME, organism-based; parameters: dose 11.6 mg/kg; conditions: in vivo
[11] = Half-life in Sprague-Dawley rat at 11.6 mg/kg, po by LC/MS/MS analysis; assay type: ADME, organism-based; conditions: in vivo
[12] = Oral bioavailability in Sprague-Dawley rat at 11.6 mg/kg by LC/MS/MS analysis; assay type: ADME, organism-based; conditions: in vivo; procedure, shortened: as §2
[13] = Drug metabolism assessed as diamine metabolite formation
Escherichia coli [14] = assay: Synergistic antibacterial activity against multidrug-resistant Escherichia coli ARC 2687 infected in CD-1 mouse model of neutropenic thigh infection assessed as reduction in colony forming unit in presence of cefpodoxime at 10 to 100 mg/kg, po administered every 6 hrs interval; assay type: functional, organism-based; conditions: dose 10-100 mg/kg; procedure, shortened: as §3
Escherichia coli [15] = assay: Synergistic antibacterial activity against multidrug-resistant Escherichia coli ARC 2687 infected in CD-1 mouse model of neutropenic thigh infection assessed as reduction in colony forming unit in presence of cefpodoxime at 50 to 100 mg/kg, po administered every 6 hrs interval; assay type: functional; conditions: dose 50-100 mg/kg; procedure, shortened: as §3
[16] = Toxicity in dog assessed as adverse effect at 400 to 500 mg/kg, po measured for 14 days; assay type: organism-based, Canis lupus familiaris; conditions: in vivo, 336 h, dose 400-500 mg/kg, time 14 day; procedure, shortened: as §4
Escherichia coli [17] = assay: Antibacterial activity against Escherichia coli ARC3627 assessed as reduction in bacterial growth by CLSI based broth dilution method; assay type: functional
Procedure, shortened: (§5)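 Broth microdilution in CAMHB following CLSI.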

Klebsiella pneumoniae [18] = assay: Antibacterial activity against Klebsiella pneumoniae ARC561 assessed as reduction in bacterial growth by CLSI based broth dilution method; assay type: functional; procedure, shortened: as §5
Klebsiella pneumoniae [19] = assay: Antibacterial activity against Klebsiella pneumoniae ARC 6082 drug resistant clinical isolates assessed as reduction in bacterial growth by CLSI based broth dilution method; assay type: functional
Procedure, shortened: (§6)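 Broth microdilution per CLSI in cation-adjusted Mueller–Hinton broth against drug-resistant clinical isolates; MIC read as the lowest concentration preventing bacterial growth.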

Klebsiella pneumoniae [20] = assay: Antibacterial activity against Klebsiella pneumoniae ARC 6088 carbapenem-resistant clinical isolates assessed as reduction in bacterial growth by CLSI based broth dilution method; assay type: functional; procedure, shortened: as §6
Klebsiella pneumoniae [21] = assay: Antibacterial activity against Klebsiella pneumoniae ARC 6098 drug resistant clinical isolates assessed as reduction in bacterial growth by CLSI based broth dilution method; assay type: functional; procedure, shortened: as §6
Klebsiella pneumoniae [22] = assay: Antibacterial activity against Klebsiella pneumoniae ARC 6107 carbapenem resistant clinical isolates assessed as reduction in bacterial growth by CLSI based broth dilution method; assay type: functional; procedure, shortened: as §6
Klebsiella oxytoca = assay: Antibacterial activity against Klebsiella oxytoca ARC 5389 carbapenem resistant clinical isolates assessed as reduction in bacterial growth by CLSI based broth dilution method; assay type: functional; procedure, shortened: as §6
Citrobacter freundii = assay: Antibacterial activity against Citrobacter freundii ARC 3518 carbapenem resistant clinical isolates assessed as reduction in bacterial growth by CLSI based broth dilution method; assay type: functional; procedure, shortened: as §6
Enterobacter cloacae [23] = assay: Antibacterial activity against Enterobacter cloacae ARC 6049 drug resistant clinical isolates assessed as reduction in bacterial growth by CLSI based broth dilution method; assay type: functional; procedure, shortened: as §6
Enterobacter cloacae [24] = assay: Antibacterial activity against Enterobacter cloacae ARC 6055 drug resistant clinical isolates assessed as reduction in bacterial growth by CLSI based broth dilution method; assay type: functional; procedure, shortened: as §6
Escherichia coli [25] = assay: In vivo antibacterial activity against multidrug-resistant Escherichia coli ARC 2687 infected in CD-1 mouse model of neutropenic thigh infection assessed as colony forming unit at 50 mg/kg, po administered at 6 hrs interval; assay type: functional, organism-based; procedure, shortened: as §3

`CCOC(=O)[C@H](F)ON1C(=O)N2C[C@H]1C=C(C)[C@H]2C(=O)NCCS(N)(=O)=O` showed a half-life [1] of 26 min, a half-life at 10 µM [2] of 20 min and a half-life at 10 µM [3] of 10 min. The half-life at 10 µM [4] was 22 min, the half-life at 10 µM [5] was 9.9 min and the bioavailability [6] was 4%.

In the case of `C[C@@H](O)[C@H]1C(=O)N2C(C(=O)O)=C(S[C@@H]3CN[C@H](C(=O)N(C)C)C3)[C@H](C)[C@H]12` [MEROPENEM], the Activity (Escherichia coli [7]) is reported as -1.46 log10CFU/g.

For `CC1=C[C@@H](C(N)=O)N2C[C@@H]1N(O[C@H](F)C(=O)OC(C)C)C2=O`, the Activity [8] was “Non-Toxic”, the bioavailability [6] was 98% and the Cmax [9] was 5800 ng/mL. For the same compound, the AUC [10] was 7040 ng·h/mL, the half-life [11] was 66 min and the bioavailability [12] was 98%. The Drug metabolism [13] was “Metabolite detected”, the Activity (Escherichia coli [14]) was “Active” and the Activity (Escherichia coli [15]) was 1.11 log10CFU/g. For the same compound, the Activity [16] was “Non-Toxic”.

`COCC1=C(C(=O)O)N2C(=O)[C@@H](NC(=O)/C(=N\OC)c3csc(N)n3)[C@H]2SC1` [CEFPODOXIME] gave an MIC (Escherichia coli [17]) greater than 64 µg/mL, an MIC (Klebsiella pneumoniae [18]) of 32 µg/mL (≈ 74.9 µM) and an MIC (Klebsiella pneumoniae [19]) greater than 64 µg/mL. The MIC (Klebsiella pneumoniae [20]) was greater than 64 µg/mL, the MIC (Klebsiella pneumoniae [21]) was greater than 64 µg/mL and the MIC (Klebsiella pneumoniae [22]) was greater than 64 µg/mL. The MIC (Klebsiella oxytoca) was greater than 64 µg/mL, the MIC (Citrobacter freundii) was greater than 64 µg/mL and the MIC (Enterobacter cloacae [23]) was greater than 64 µg/mL. The MIC (Enterobacter cloacae [24]) was greater than 64 µg/mL and the Activity (Escherichia coli [25]) was “inactive”.
